# Compound activity: PubChem BioAssay, several laboratories
# This excerpt belongs to a sample that is enriched for hits.
# p-CIP stab down = p/CIP-EGFP fusion destabilizers, primary screen, fluorescence, F442A cells; Q05BA5; 16 h; decrease of EGFP signal, % at 10 µM; actives 0.01% (n = 290,000); AID 1984, 2009;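 active = EGFP signal decrease of at least 30% at 10 µM or well 3 SD below plate mean, unless failing retest; inactive = the rest, including hits failing retest or dose response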
# UPR XBP1 act = activators of adaptive XBP1 UPR arm, primary screen, cell-based, CHO-XBP1 luciferase reporter, luminescence, uHTS | IRE1-XBP1 UPR activation; percent of tunicamycin response, DMSO as zero | activation, % at 20 µM | actives 0.33% (n = 330,000) | AID 463104, 2010;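 active = versus positive control, 20 µM dose yields 30% or more activation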
#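 Material: IRE1-XBP1 luciferase reporter CHO line / Quantity: one thousand reporter cells per well / Buffer or medium: F12 with 10% serum / Compound: 20 µM single concentration, DMSO 1% / Times: 6 h treatment, 37 °C / Detection: Steady-Glo luciferase glow luminescence, 10 min after reagent addition / Benchmarks: tunicamycin high, DMSO low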
# CHOP inh = inhibitors of CHOP promoter induction, primary screen, cell-based, unfolded protein response, luciferase reporter | AID 2732, 2010 | CHO-K1 CHOP-promoter luciferase, tunicamycin-induced, 15-18 h | actives 3.8% (n = 220,000) | inhibition, % at 10 µM;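 active = compounds that reduced the stress-induced luciferase reporter signal by more than about 70% of percent inhibition, limit read from the data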
# Beta2AR agonist = beta2AR agonists driving receptor internalization, primary screen, cell-based, FAP fluorogen, flow cytometry | Beta-2 adrenergic receptor (Homo sapiens), P07550 | response, % (concentration not given with the values) | Am2.2-beta2AR cells | actives 0.43% (n = 340,000);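 active = response above a set limit, near 3 SD of response in nonfluorescent compounds, cut at about 42% in these data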
# Target sequence (P07550 whole entry, looked up): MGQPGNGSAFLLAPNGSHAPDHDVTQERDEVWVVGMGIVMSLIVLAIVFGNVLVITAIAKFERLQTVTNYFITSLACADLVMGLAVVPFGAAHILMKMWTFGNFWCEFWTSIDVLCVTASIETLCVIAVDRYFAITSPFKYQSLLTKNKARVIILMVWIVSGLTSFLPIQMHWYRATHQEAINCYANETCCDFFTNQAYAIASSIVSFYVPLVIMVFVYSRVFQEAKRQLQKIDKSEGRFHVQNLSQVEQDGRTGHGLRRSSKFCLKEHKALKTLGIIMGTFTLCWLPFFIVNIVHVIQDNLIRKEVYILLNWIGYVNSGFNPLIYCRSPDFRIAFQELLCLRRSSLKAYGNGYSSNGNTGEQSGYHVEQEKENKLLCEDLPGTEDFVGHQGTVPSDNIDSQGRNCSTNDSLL
# UPR CHOP act = activators of apoptotic CHOP UPR arm, primary screen, cell-based, CHO-CHOP luciferase reporter, luminescence, uHTS; UPR activation; percent of tunicamycin response over DMSO baseline; activation, % at 10 µM; actives 0.34% (n = 330,000); AID 449763, 2010;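 active = at 10 µM dose, activation of 40% or more, normalized to positive control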
#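 measured by = luciferase luminescence | assay system = CHO-CHOP cells, stable luciferase reporter of PERK-eIF2a-CHOP signalling | amount = 500 reporter cells seeded per well | timing = 6 h compound exposure at 37 °C after overnight seeding | controls = positive tunicamycin 10 µg/mL, negative DMSO alone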
# Dynein cargo inh = inhibitors of GR-EGFP nuclear translocation, primary screen, dynein cargo transport inhibitor project, imaging, high-content, 3617.4 mouse cells; actives 0.47% (n = 220,000); z-score, hits read low; test concentration mostly 20 µM; stimulated with dexamethasone, 1 µM; stronger effect = lower value;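 active = plate z-score of nuclear minus cytoplasmic receptor signal below a set negative limit, without overly bright fluorescence or cell loss, cut at about -3.5 in these data, passing the limit was not always enough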;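 also: z-score of nuclear minus cytoplasmic ring GR-EGFP intensity difference per well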
#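 Buffer or medium: tetracycline-free induction medium containing charcoal-stripped FBS / Reagent: dexamethasone agonist, 1.0 µM final, for 30 min / Technique: automated 10x imaging of fixed Hoechst-stained cells / Times: induction 48 h, compound 1 h, agonist 30 min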
# Dynein inh conf = dynein cargo transport inhibitors, GR-EGFP translocation, confirmation, imaging, high-content imaging, GR-EGFP cells. 3617.4 GR-EGFP nuclear translocation imaging, dexamethasone-induced. shares compounds with Dynein cargo inh. AID 463116, 2010. actives 69% (n = 1,000). calls only at 20 µM;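 active = inhibition of receptor movement into the nucleus at or above a set limit in both runs, with normal cell brightness and cell count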;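 also: dexamethasone at 1 µM final in well for 30 min; nuclear minus cytoplasmic GR-EGFP mean intensity difference in channel 2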
# A number is an active result; i = inactive; nt = no result shown; + = active, no number.
SMILES,p-CIP stab down,UPR XBP1 act,CHOP inh,Beta2AR agonist,UPR CHOP act,Dynein cargo inh,Dynein inh conf
Cc1ccc(NC(=O)C(=Cc2ccc(C(=O)O)cc2)C(=O)Nc2ccc(C)cc2C)c(C)c1,i,i,i,i,i,-6,+
CCOC(=O)Cc1csc(NC(=O)Cn2c(=O)oc3ccccc32)n1,i,i,i,i,i,i,nt
COc1cc2c(cc1OC)C(Cc1ccc(O)cc1)N(C)CC2 (stereo unspecified),i,i,i,i,i,-4.7,i
CCOc1ccc(N2C(=O)CC(Sc3n[nH]c(-c4ccccc4)n3)C2=O)cc1 (stereo unspecified),i,i,i,i,i,-5.2,i
Cc1ccc(/C=N/n2c(-c3ccccc3)n[nH]c2=S)cc1,i,i,nt,i,i,nt,nt
CCOC(=O)c1c(C)oc2c(F)c(F)c(F)c(F)c2c1=O,i,i,nt,43,i,-4.6,+
Cc1ccc2nc(SCC(=O)OCc3ccccc3)nc(=O)n2c1,nt,i,nt,i,i,nt,nt
Nc1nc(Sc2c([N+](=O)[O-])cc(C(F)(F)F)cc2[N+](=O)[O-])n[nH]1,i,i,i,i,i,-7.1,+
CCOC(=O)Cn1nnnc1C(CC)N(Cc1ccccc1)Cc1cc2cc(C)ccc2[nH]c1=O (stereo unspecified),i,i,i,i,i,i,nt
COc1cccc(NC(=O)c2ccccc2N2C(=O)C3C4C=CC(C5CC45)C3C2=O)c1 (stereo unspecified),i,i,nt,i,i,nt,nt
O=C(CCl)N(CCCNC(=O)C(F)(F)F)c1ccc([N+](=O)[O-])cc1,i,i,i,i,i,-5,+
Cc1cc2oc(=O)cc(Cn3ncc(Cl)c(Cl)c3=O)c2cc1Cl,i,i,105,i,i,-6.1,+
CCCCN1C(=O)/C(=C/C=C2\Oc3ccccc3N2CC)SC1=S,i,nt,i,i,nt,i,+
CN1CCN(c2nc3ccccc3nc2C(C#N)C(=O)OC2CCCCC2)CC1 (stereo unspecified),i,i,72.0,i,i,i,nt
C=CCN(CC=C)CCOc1ccccc1F,i,i,i,i,i,i,nt
COc1cccc(/C=C/C(=O)c2ccc(NS(=O)(=O)c3ccc(C)cc3)cc2)c1,i,i,i,i,i,i,nt
COc1ccc(CNC(=O)Cn2ccc([N+](=O)[O-])n2)cc1OC,i,i,nt,i,i,nt,nt
COc1ccc(CNS(=O)(=O)NCc2ccccc2F)cc1,i,i,nt,i,i,nt,nt
CCOC(=O)c1c(NC(=O)CCl)sc(CN(C)C)c1-c1ccccc1,i,i,i,i,i,-5.2,+
CCOC(=O)CSC1=NC(=O)/C(=C/c2ccc(Br)cc2)S1,i,i,102,i,i,-4.3,+
CCOC(=O)c1cccc(NC(=O)Cn2cc3c(n2)CCC(C)C3)c1 (stereo unspecified),i,i,82.6,i,i,i,nt
Cn1cc(Br)c(NC(=O)/C=C/C(=O)O)n1,i,i,i,i,i,-6.2,+
O=C1CC(N2CCC(c3nc4ccccc4o3)CC2)C(=O)N1c1ccc(F)cc1 (stereo unspecified),i,i,i,i,i,i,nt
CCC(CC)c1nnc(NC(=O)c2cccc(S(=O)(=O)N3CCc4ccccc43)c2)s1,i,i,i,i,i,i,nt
COc1cc(/C=C/C(=O)OCC(=O)Nc2c(C)n(C)n(-c3ccccc3)c2=O)cc(OC)c1OC,nt,i,nt,i,i,nt,nt
Cc1cccc(NC(=O)Nc2ccc(Oc3c(F)c(F)c(F)c(F)c3F)cc2)c1,i,i,i,i,i,i,nt
CCOc1cc(CNCCCN2CCOCC2)cc(Br)c1OCc1ccccc1Cl,i,i,i,i,i,-5.1,i
CCCN1C(=O)/C(=C/C=C2\N(CC)c3ccccc3C2(C)C)SC1=S,i,i,i,i,i,i,i
